Series [1] deals with T1, ATP-binding cassette sub-family C member 2 (Homo sapiens, UniProt Q92887). The series can be described thus: Induction of MRP2-mediated E2-17betaG transport in human MRP2 expressing HEK293 cells at 7 uM during 5 mins. The series is classed as ADME, cell-based. The settings on record: hek293, 5 min. The method, boiled down: (§1)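 Inside-out membrane vesicles from HEK293 cells transduced with MRP baculovirus (5 mM butyrate at 24 h, harvested day 3). Reaction: 7.5 µg vesicles in TS buffer pH 7.4 with 4 mM ATP, 10 mM MgCl2 and [3H]E2-17βG, 37°C for 5 min. E2-17βG was 0.16 µM (MRP1), 20 µM (MRP2) or 0.12 µM (MRP4). Uptake was read by rapid filtration and scintillation counting. ATP-dependent uptake was taken as ATP minus AMP values, with drug-free uptake set at 100%. Nominal 10 or 100 µM antagonist; actual concentration measured by LC-MS/MS. Three independent experiments.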

In series [2] the target is T2, Multidrug resistance-associated protein 1 (Homo sapiens, UniProt P33527). The series can be described thus: Inhibition of MRP1-mediated E2-17betaG transport in human MRP1 expressing HEK293 cells at 7 uM during 5 mins. It is filed as ADME, cell-based. The settings on record: hek293, 5 min. The method, boiled down:
as §1

Series [3] has as its target T3, ATP-binding cassette sub-family C member 4 (Homo sapiens, UniProt O15439).
T3 sequence (O15439 whole entry): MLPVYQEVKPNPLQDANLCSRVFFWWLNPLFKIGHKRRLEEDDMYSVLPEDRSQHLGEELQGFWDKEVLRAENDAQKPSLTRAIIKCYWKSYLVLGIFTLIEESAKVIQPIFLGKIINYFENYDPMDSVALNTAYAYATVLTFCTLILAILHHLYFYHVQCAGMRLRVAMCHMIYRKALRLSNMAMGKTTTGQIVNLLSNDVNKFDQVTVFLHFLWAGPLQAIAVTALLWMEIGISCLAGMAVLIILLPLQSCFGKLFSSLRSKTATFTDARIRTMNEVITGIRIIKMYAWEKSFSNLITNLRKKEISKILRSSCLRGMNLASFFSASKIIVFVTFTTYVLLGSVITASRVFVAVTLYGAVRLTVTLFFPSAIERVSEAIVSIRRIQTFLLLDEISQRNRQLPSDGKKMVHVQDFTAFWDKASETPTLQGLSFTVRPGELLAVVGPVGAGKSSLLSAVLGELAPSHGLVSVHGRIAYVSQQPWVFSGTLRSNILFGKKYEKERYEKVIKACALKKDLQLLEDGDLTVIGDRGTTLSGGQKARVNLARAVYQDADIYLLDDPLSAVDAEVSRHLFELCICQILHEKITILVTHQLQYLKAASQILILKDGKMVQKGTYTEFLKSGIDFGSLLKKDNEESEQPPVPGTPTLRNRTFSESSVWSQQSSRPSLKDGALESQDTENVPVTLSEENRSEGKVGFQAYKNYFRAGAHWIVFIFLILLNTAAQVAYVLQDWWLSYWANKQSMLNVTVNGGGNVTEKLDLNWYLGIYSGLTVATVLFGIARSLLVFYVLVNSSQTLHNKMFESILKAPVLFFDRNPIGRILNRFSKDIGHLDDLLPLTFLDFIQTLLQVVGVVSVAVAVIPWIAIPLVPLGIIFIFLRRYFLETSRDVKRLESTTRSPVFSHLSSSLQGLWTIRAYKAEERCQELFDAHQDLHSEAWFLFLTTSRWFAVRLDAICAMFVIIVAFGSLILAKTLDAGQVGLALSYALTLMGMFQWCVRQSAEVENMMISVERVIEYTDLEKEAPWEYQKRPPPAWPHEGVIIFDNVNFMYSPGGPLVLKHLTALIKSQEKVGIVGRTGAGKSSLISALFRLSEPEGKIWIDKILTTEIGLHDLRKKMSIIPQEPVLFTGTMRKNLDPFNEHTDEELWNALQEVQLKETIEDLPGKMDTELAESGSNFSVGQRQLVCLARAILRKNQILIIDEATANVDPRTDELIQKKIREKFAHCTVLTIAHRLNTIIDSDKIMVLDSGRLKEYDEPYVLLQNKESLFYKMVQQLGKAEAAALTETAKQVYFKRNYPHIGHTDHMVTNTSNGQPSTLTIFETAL
The series can be described thus: Inhibition of MRP4-mediated E2-17betaG transport in human MRP4 expressing HEK293 cells at 7 uM during 5 mins. The series is classed as ADME, cell-based. The note with it: hek293, 5 min. The method, boiled down:
as §1

Series [4] can be described thus: Retention time of the compound by LC-MS/MS method. It is filed as physicochemical. In a few lines: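 Reaction mix without radiolabel, AMP condition, with 7.5 μg eYFP vesicles. Supernatant after 16,000–20,000g spin diluted in 50% acetonitrile/0.1% TFA. Gradient of 0.1% TFA water/acetonitrile, 50→90% B over 5 min. Electrospray triple quadrupole. Duplicates, at least three experiments.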

The target in series [5] is T2, Multidrug resistance-associated protein 1. Briefly: Inhibition of MRP1-mediated E2-17betaG transport in human MRP1 expressing HEK293 cells at 33 uM during 5 min. The series is classed as ADME, cell-based. The settings on record: hek293, 5 min. In a few lines: as §1
For series [6], the target named is T3, ATP-binding cassette sub-family C member 4. Briefly: Inhibition of MRP4-mediated E2-17betaG transport in human MRP4 expressing HEK293 cells at 33 uM during 5 mins. The note with it: hek293, 5 min. It is filed as ADME, cell-based. The method, boiled down: as §1
The test system of a further series is Rattus norvegicus. Briefly: Attenuation of CP55940-induced hypotension in iv dosed rat. The series is classed as functional. The method, boiled down: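 Male normotensive anaesthetized Wistar rats; antagonist given i.v. at several doses (n=2 per dose) 10 min before CP55,940 0.1 mg/kg i.v. Hypotension develops within 1 min; lowest blood pressure taken as the hypotensive effect. ED50 is the dose inhibiting the CP55,940 hypotensive effect by 50%, calculated from the linear part of the percentage dose-response curve.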

Series [7] concerns the target T1, ATP-binding cassette sub-family C member 2. Briefly: Induction of MRP2-mediated E2-17betaG transport in human MRP2 expressing HEK293 cells at 33 uM during 5 mins. The series is classed as ADME, cell-based. The settings on record: hek293, 5 min. The method, boiled down:
as §1

Series [8] addresses T2, Multidrug resistance-associated protein 1. Briefly: Inhibition of MRP1-mediated E2-17betaG transport in human MRP1 expressing HEK293 cells at 1 to 3 uM during 5 mins. The series is classed as ADME, cell-based. The settings on record: hek293, 5 min. The method, boiled down: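 Inside-out membrane vesicles from MRP1-baculovirus-transduced HEK293 cells. 7.5 μg vesicles in TS buffer, 4 mM ATP, 10 mM MgCl2, 0.16 μM [3H]E2-17βG, 5 min at 37°C. Stopped on ice, then rapid filtration and scintillation counting. ATP minus AMP uptake taken as net. Nominal 10 or 100 μM antagonist, actual levels by LC-MS/MS. Expressed as % of untreated. Three independent experiments.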

Series [9] addresses T1, ATP-binding cassette sub-family C member 2. Briefly: Induction of MRP2-mediated E2-17betaG transport in human MRP2 expressing HEK293 cells at 1 to 3 uM during 5 mins. The settings on record: hek293, 5 min. It is filed as ADME, cell-based. The method, boiled down: (§2)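 Inside-out membrane vesicles from HEK293 cells transduced with MRP2 baculovirus (sodium butyrate 5 mM added at 24 h, harvested day 3). 7.5 μg vesicles in TS buffer (pH 7.4) with 4 mM ATP, 10 mM MgCl2, 20 μM [3H]E2-17βG, 5 min at 37°C. Rapid filtration and scintillation counting; AMP values subtracted. Nominal 10 and 100 μM antagonist, actual levels measured by LC-MS/MS. Untreated set at 100%. Three independent experiments.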

Series [10] deals with T3, ATP-binding cassette sub-family C member 4. The series can be described thus: Inhibition of MRP4-mediated E2-17betaG transport in human MRP4 expressing HEK293 cells at 1 to 3 uM during 5 mins. The note with it: hek293, 5 min. The series is classed as ADME, cell-based. In a few lines: (§3)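 MRP4-expressing HEK293 inside-out vesicles (baculovirus transduction). 7.5 μg protein with 4 mM ATP, 10 mM MgCl2 in TS buffer and 0.12 μM [3H]E2-17βG, 5 min at 37°C. Filter-bound radioactivity counted; AMP control subtracted for ATP-dependent uptake. Nominal 10/100 μM antagonist, actual concentrations by LC-MS/MS. Percent of untreated, three independent experiments.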

Series [11] deals with T1, ATP-binding cassette sub-family C member 2. Briefly: Induction of MRP2-mediated E2-17betaG transport in human MRP2 expressing HEK293 cells at 0.7 to 1.3 uM during 5 mins. It is filed as ADME, cell-based. The note with it: hek293, 5 min. The method, boiled down:
as §2

The next series addresses T4, MRP4 (ABCC4) (Homo sapiens, UniProt O15439).
T4 sequence (O15439 whole entry): T3 sequence (O15439 whole entry)
Briefly: Inhibition of MRP4-mediated E2-17betaG transport in human MRP4 expressing HEK293 cells at 4 uM during 5 mins. The note with it: probe E2-17betaG. The series is classed as ADME, cell-based. In a few lines: as §3

The nature of series [12]: Cmax in male human subjects. The series is classed as ADME, organism-based. The note with it: in vivo.
For series [13], the target named is T1, ATP-binding cassette sub-family C member 2. Briefly: Induction of MRP2-mediated E2-17betaG transport in human MRP2 expressing HEK293 cells at 4 uM during 5 mins. The series is classed as ADME, cell-based. The settings on record: hek293, 5 min. In a few lines:
as §2

The target in series [14] is T3, ATP-binding cassette sub-family C member 4. The series can be described thus: Noncompetitive inhibition of MRP4-mediated E2-17betaG transport in human MRP4 expressing HEK293 cells by Dixon plot. It is filed as ADME, cell-based.
Series [15] has as its target ATP-binding cassette sub-family C member 3 (Homo sapiens, UniProt O15438). Briefly: Inhibition of MRP3-mediated E2-17betaG transport in human MRP3 expressing HEK293 cells in presence of 15 uM E2-17betaG. The series is classed as ADME, cell-based. In a few lines:
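Vesicles from MRP3-transduced HEK293 cells. 7.5 μg in TS buffer with 4 mM ATP and 10 mM MgCl2, substrate [3H]E2-17βG at 15 μM, with antagonists at high concentrations. Incubated at 37°C, filtered and counted. ATP-dependent uptake calculated by AMP subtraction.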

Series [16] concerns the target T3, ATP-binding cassette sub-family C member 4. Briefly: Inhibition of MRP4-mediated E2-17betaG transport in human MRP4 expressing HEK293 cells in presence of 0.1 to 1 uM E2-17betaG.

Here are results for five molecules from ChEMBL document CHEMBL3526013, “Cannabinoid type 1 receptor antagonists modulate transport activity of multidrug resistance-associated proteins MRP1, MRP2, MRP3, and MRP4” (Drug Metab Dispos, 2011).

Each structure is given as a SMILES string.

T1 sequence (Q92887 whole entry): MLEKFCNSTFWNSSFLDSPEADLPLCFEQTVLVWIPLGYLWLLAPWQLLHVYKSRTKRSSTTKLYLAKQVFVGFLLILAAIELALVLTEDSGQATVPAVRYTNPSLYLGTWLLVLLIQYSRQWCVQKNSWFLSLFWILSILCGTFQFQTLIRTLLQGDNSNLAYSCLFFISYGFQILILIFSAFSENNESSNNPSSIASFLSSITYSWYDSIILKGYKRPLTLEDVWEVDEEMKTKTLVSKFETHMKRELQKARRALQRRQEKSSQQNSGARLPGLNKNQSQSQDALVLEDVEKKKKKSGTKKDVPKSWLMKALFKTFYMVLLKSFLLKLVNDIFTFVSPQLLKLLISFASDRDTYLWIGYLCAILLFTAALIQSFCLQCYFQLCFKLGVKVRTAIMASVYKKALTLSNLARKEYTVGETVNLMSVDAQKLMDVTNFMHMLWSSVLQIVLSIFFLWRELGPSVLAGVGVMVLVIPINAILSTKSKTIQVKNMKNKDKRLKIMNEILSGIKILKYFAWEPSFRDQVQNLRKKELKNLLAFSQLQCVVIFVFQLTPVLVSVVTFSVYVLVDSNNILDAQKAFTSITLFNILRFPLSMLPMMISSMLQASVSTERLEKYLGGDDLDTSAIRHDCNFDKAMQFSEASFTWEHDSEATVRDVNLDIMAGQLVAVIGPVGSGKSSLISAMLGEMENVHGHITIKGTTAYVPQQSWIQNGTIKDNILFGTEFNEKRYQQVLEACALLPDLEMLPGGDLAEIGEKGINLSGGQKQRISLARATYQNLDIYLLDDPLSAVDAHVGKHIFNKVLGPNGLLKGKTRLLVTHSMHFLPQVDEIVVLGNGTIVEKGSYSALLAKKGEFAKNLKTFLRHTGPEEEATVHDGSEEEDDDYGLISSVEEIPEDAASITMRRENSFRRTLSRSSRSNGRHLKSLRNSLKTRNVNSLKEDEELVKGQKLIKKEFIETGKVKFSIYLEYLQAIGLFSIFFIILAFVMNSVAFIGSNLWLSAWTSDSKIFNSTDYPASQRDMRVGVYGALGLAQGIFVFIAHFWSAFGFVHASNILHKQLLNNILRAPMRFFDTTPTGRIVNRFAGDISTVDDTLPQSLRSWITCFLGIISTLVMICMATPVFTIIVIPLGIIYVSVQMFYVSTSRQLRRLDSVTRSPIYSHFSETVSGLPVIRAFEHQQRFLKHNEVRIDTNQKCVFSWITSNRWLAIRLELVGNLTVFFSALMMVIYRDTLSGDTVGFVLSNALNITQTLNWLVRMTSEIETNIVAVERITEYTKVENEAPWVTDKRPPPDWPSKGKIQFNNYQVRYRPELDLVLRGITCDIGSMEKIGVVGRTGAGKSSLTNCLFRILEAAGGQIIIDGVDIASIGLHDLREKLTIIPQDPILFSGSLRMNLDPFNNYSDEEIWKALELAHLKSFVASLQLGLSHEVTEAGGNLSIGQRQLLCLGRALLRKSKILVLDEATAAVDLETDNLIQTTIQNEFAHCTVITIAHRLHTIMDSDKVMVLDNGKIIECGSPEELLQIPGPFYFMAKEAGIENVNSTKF
T2 sequence (P33527 whole entry): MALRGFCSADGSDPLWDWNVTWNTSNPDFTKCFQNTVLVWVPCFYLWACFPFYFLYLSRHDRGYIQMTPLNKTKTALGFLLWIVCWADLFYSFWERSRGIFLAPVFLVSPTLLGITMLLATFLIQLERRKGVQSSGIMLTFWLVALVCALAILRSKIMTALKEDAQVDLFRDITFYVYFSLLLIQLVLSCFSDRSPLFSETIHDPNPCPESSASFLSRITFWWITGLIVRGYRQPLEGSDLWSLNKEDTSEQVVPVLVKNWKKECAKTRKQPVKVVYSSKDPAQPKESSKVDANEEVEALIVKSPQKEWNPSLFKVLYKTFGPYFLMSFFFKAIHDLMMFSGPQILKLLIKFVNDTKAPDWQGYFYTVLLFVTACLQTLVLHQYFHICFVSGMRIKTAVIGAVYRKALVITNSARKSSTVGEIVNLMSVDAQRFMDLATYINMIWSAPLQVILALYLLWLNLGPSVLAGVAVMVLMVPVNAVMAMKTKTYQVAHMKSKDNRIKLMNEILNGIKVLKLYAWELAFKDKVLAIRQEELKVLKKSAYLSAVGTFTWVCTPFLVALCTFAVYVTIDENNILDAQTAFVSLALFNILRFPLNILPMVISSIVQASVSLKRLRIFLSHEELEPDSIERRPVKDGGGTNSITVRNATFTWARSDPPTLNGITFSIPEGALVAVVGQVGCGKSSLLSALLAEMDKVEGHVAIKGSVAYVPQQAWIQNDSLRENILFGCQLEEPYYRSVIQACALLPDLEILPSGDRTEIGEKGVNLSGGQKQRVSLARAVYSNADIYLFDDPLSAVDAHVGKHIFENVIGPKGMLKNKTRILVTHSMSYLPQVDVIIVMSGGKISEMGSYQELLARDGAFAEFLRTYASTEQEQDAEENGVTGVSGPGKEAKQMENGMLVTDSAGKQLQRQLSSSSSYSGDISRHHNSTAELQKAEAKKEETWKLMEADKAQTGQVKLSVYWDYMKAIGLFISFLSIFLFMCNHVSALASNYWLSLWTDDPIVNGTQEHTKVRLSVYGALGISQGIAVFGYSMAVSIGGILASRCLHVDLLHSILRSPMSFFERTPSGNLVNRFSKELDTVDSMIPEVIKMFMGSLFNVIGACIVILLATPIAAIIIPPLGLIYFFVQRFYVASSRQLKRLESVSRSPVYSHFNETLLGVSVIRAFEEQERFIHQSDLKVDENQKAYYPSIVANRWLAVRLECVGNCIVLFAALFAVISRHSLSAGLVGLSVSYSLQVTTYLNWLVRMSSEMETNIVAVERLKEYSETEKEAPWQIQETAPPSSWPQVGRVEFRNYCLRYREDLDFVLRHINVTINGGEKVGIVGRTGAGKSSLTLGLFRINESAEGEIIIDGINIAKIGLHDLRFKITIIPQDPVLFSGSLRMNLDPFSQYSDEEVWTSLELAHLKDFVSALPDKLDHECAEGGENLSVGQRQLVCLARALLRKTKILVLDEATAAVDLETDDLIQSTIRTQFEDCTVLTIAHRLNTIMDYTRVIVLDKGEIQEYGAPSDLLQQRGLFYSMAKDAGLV
Sequence of ATP-binding cassette sub-family C member 3 (O15438 whole entry): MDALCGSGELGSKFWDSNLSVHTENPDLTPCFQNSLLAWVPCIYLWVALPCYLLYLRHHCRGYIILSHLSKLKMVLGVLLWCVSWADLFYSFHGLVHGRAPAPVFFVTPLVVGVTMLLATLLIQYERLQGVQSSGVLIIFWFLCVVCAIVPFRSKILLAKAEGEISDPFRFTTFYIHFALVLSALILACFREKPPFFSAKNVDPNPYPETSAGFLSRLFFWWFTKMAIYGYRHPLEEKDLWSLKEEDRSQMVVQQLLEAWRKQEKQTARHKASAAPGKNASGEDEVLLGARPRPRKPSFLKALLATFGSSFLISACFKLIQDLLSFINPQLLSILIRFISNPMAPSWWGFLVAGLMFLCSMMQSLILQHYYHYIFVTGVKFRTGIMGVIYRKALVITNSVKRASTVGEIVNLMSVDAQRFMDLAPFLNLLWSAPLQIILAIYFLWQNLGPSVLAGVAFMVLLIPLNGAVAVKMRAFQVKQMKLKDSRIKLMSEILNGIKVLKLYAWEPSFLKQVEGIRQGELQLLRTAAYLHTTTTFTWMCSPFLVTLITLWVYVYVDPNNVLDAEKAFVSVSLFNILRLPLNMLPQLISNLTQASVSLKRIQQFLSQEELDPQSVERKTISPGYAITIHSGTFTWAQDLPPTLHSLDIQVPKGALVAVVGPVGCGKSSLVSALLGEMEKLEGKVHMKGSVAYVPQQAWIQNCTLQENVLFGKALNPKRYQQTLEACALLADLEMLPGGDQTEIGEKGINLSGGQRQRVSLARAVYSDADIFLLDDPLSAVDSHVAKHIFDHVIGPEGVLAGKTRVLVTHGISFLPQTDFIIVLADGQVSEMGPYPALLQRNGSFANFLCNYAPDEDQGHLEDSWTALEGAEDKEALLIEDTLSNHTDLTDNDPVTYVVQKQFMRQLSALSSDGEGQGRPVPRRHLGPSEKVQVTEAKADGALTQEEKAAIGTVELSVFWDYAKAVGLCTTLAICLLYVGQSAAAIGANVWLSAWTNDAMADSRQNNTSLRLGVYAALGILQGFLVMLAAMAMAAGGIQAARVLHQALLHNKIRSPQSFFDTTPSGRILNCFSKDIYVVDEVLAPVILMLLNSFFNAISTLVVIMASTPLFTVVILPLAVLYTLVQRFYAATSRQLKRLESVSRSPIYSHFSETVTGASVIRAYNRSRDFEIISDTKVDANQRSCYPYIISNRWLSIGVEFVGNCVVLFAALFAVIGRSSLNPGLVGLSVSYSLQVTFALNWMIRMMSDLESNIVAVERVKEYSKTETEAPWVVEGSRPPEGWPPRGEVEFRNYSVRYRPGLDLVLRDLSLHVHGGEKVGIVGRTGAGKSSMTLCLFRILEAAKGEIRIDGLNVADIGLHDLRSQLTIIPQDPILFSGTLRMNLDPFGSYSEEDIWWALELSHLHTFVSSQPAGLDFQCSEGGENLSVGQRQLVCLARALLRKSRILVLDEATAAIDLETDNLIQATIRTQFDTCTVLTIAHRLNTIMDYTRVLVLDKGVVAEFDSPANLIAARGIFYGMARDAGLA

In the case of `C/N=C(\NS(=O)(=O)N(C)C(C)C)N1CC(c2ccccc2)C(c2ccc(Cl)cc2)=N1` (stereo not given), the Activity in [1] was 543%. For the same molecule, the “inhibition (INH)” value in series [2] and in [3] was “Active” in each case. This molecule came in with a Retention_time in series [4] of 4.2 min.

With `C/N=C(\NS(=O)(=O)N(C)C)N1CC(c2ccccc2)C(c2ccc(Cl)cc2)=N1` (stereo not given), the “inhibition (INH)” value in series [5] and in [6] was “Active” in each case. For the same molecule, the ED50 (in general, the midpoint of the dose-response relation) in the series on Rattus norvegicus is over 0.3 mg/kg. Besides, the Activity in [7] was found to be 543%. The molecule further registered a Retention_time in series [4] of 3.2 min.

Regarding `C/N=C(\NS(=O)(=O)N1CCSCC1)N1CC(c2ccccc2)C(c2ccc(Cl)cc2)=N1` (stereo not given), the “inhibition (INH)” value in series [8] and in [10] was “Not Active” each time. Besides, the Activity turned out to be 349% in series [9] and 256% in series [11]. Moreover, in [4], the Retention_time stood at 4 min.

`CN=C(NS(=O)(=O)N1CCS(=O)(=O)CC1)N1CC(c2ccccc2)C(c2ccc(Cl)cc2)=N1` (stereo not given): the “inhibition (INH)” value in series [8] and in series [10] was “Not Active” in each case. In series [9], the Activity entry is reported as “Not Active”. In series [4], this molecule showed a Retention_time of 2.6 min.

Turning to `Cc1c(C(=O)NN2CCCCC2)nn(-c2ccc(Cl)cc2Cl)c1-c1ccc(Cl)cc1` [RIMONABANT], on MRP4 (ABCC4), the inhibition (as a rule, the change of the read-out against control, counted positive when it falls) at 5 min, 4 µM was -58%. In addition, the Cmax (usually the peak of the concentration-time curve) in [12] amounted to 400 nM. The molecule further had an Activity in [13] of 513%. In series [14], the Ki (as a rule, the equilibrium dissociation constant of an inhibitor or competing ligand from its target) worked out at 4 µM. The “inhibition (INH)” value in series [15] and in [16] was “Active” each time. This molecule came in with a Retention_time in series [4] of 3.2 min.
